Screening results deposited in PubChem by several laboratories.
In the library only some 4.1% were active in any assay of this set; here they are far more common.
KCNK9 inh: blocks the human KCNK9 two-pore domain potassium channel. Q9NPC2. HEK293 KCNK9, FluxOR thallium flux fluorescence; hits give low values. B-score at 10 µM. hit rate 1.2% among 310,000. AID 488922;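 active = ratio B-score over 3 SD below the library mean, with starting fluorescence within 5 SD of its mean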;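 note: negative B-score means less thallium flux so channel inhibition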
Target sequence (Q9NPC2 whole entry, looked up, the tested form may be a part): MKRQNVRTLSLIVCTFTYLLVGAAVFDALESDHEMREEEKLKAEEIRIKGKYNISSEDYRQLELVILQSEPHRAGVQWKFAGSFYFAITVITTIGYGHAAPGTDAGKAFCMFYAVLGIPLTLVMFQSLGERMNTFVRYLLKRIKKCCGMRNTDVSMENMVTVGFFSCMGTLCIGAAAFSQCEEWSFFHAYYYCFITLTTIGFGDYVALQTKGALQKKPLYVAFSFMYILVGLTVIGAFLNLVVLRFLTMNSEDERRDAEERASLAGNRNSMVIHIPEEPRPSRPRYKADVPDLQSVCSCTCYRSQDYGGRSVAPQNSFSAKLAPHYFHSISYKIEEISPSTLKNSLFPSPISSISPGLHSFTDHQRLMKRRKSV
Cl transport mod: modulators of human KCC2 chloride dependent transport | AID 1456 | KCC2 cells, thallium flux FluoZin-2 fluorescence | B-score of Tl+ flux slope (higher = more flux/activation; lower = inhibition) at 10 µM | hit rate 2.2% among 190,000 | Q9H2X9;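 active = thallium flux slope and its plate-corrected score both differing from the plate sample mean at a set confidence after two filtering rounds, in either direction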;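 note: slope of fluorescence scaled to starting intensity during 10 to 20 s after thallium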
KCNK3 inh: human KCNK3 channel inhibition, primary screen | CHO-KCNK3 thallium flux, FluxOR fluorescence; hits give low values | B-score at 10 µM | hit rate 0.84% among 340,000 | AID 602410;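 active = B-score under library mean minus 4 SD, starting fluorescence ratio at most library mean plus 5 SD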;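 note: more negative B-score means stronger inhibition of thallium flux through KCNK3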
Target sequence (O14649 whole entry, looked up): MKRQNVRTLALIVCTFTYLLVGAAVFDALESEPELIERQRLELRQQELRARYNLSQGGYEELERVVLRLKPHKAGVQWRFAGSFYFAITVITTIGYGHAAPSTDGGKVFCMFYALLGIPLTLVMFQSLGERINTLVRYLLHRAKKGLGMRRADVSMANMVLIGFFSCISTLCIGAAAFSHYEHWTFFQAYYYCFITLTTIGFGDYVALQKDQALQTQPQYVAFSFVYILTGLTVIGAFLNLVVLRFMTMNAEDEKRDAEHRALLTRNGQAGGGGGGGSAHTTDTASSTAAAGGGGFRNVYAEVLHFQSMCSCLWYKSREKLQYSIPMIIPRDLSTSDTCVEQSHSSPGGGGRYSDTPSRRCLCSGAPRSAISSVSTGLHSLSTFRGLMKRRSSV
KCNQ1 act: potentiates or activates the human KCNQ1 potassium channel. P51787. CHO-K1 KCNQ1, thallium flux FluxOR fluorescence; hits give high values. B-score at 10 µM. hit rate 0.35% among 310,000. AID 2648;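 active = fluorescence ratio B-score, a plate-corrected score, at least three library SD, with initial intensity B-score within 5 SD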
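Test system: CHO-K1 cells stably expressing KCNQ1 / Medium: assay buffer / Also added: depolarizing K+/Tl+ stimulus, K2SO4 and Tl2SO4 each 12.5 mM in 5x stock / Incubation: 90 min dye loading and 20 min compound exposure, both at room temperature / Signal: thallium influx via FluxOR fluorescence, kinetic imaging / Evaluation: B score of baseline-normalized fluorescence ratio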
hERG rescue: hERG (human) protection from proarrhythmic block; hit rate 0.51% among 310,000; Q12809; activation (rescue from dofetilide block), less the hit threshold, % at 10 µM; CHO-hERG, FluxOR thallium flux, dofetilide IC70 present;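 active = activation above the mean of controls blocked by dofetilide plus 5 SD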;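 note: thallium influx through hERG after potassium depolarization seen as dye fluorescence rise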
KCNQ1 inh: inhibitors of human KCNQ1 potassium channel. CHO-K1 KCNQ1, FluxOR thallium flux fluorescence; hits give high values. hit rate 1.3% among 310,000. B-score at 10 µM. P51787;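 active = compounds whose thallium flux B-score, printed positive for inhibition, exceeds three library SD while starting fluorescence stays within three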;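 note: channel opened by potassium depolarization with thallium stimulus after 20 min compound exposure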
KCNQ1 block val: human KCNQ1 channel inhibition, validation assay | shares compounds with KCNQ1 inh | KCNQ1 cell line, FluxOR thallium flux fluorescence | inhibition, % at 10 µM | hit rate 93% among 1,600 | AID 588353;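 active = primary screen active, with duplicate mean exceeding buffer control mean plus 3 SD of buffer wells, cut at about 28% in these data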;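 note: 0% = buffer control ratio and 100% = XE991 inhibitor control ratio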
CHO Tl flux: KCNQ1 inhibitor counter-screen hit in parental CHO cells | AID 588366 | parental CHO-K1, FluxOR thallium flux fluorescence ratio; hits give low values; zero means no signal rise above baseline | shares compounds with KCNQ1 inh | fluorescence ratio (Tl flux) at 10 µM | hit rate 21% among 1,600;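 active = mean of duplicate thallium-flux fluorescence ratios in parental host cells more than 5 SD below the buffer control mean, cut at about 0.38 in these data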;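 note: ratio is peak minus minimum fluorescence divided by baseline fluorescence; actives read low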
KCNQ1 ephys val: confirmation of human KCNQ1 potassium channel inhibitors by electrophysiology; shares compounds with KCNQ1 inh; KCNQ1-CHO cells, automated patch clamp current; calls only at 10 µM; hit rate 20% among 490; AID 624120;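 active = KCNQ1 current drop exceeding 3 SD of negative control wells, seen in both duplicate runs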;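 note: steady state current during a 2 s step from -80 to +40 mV; negative values mean current inhibition and positive values mean potentiation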
KCNQ2 spec: selectivity of KCNQ1 inhibitors: inhibition of rat KCNQ2 channel; shares compounds with KCNQ1 inh; KCNQ2 cells, FluxOR thallium flux fluorescence; inhibition, % at 10 µM; hit rate 71% among 1,600; AID 651746;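 active = mean percent inhibition of the KCNQ2 thallium signal more than 5 SD above the buffer-only control wells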;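 note: KCNQ2 expressed in CHO cells; 0% = buffer control wells and 100% = XE-991 inhibitor control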
KCNQ1 KCNE1 spec: KCNQ1 inhibitor that also blocks human KCNQ1/KCNE1 channel. KCNQ1/KCNE1 cells, FluxOR thallium flux fluorescence. AID 652147. inhibition, % at 10 µM. shares compounds with KCNQ1 inh. hit rate 77% among 1,600;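 active = mean percent inhibition of duplicate wells above the buffer-only control mean plus 3 SD of those controls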;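 note: 0% = buffer only wells and 100% = XE-991 inhibitor control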
The depositor's hits bear a star; i = inactive; . = not tested or not shown; + = active, no number.

SMILES	KCNK9 inh	Cl transport mod	KCNK3 inh	KCNQ1 act	hERG rescue	KCNQ1 inh	KCNQ1 block val	CHO Tl flux	KCNQ2 spec	KCNQ1 KCNE1 spec	others
CC(C)[C@H](NC(=O)c1ccc(Cl)cc1Cl)C(=O)OCc1nc2ccsc2c(=O)[nH]1	.	.	i	.	.	.	.	.	.	.
O=C(Nc1ccccc1N1CCOCC1)c1ccccc1NS(=O)(=O)c1ccc(F)c(F)c1	i	-1.37	i	i	-7.9	7*	59.0*	0.446	74.3%*	i
O=C(Nc1cccc(C(F)(F)F)c1)c1csc(-c2ccncc2)n1	i	-0.9	i	i	-9.7	i	.	.	.	.
Cc1ccc(Cl)c2c(N=Nc3ccccc3)c(O)[nH]c12	i	.	i	i	-5.4	6*	148.0*	0.289*	i	i
CCOc1ccccc1C(=O)NCC(=O)OCC(=O)c1c(N)n(C)c(=O)n(C)c1=O	.	.	i	.	.	.	.	.	.	.
S=C(NCc1ccncc1)Nc1ccc(Cl)c(Cl)c1	i	-1.45	i	i	-12.9	6*	33.0*	0.577	i	i
Cc1ccccc1OCC(=O)Nc1ccccc1C(=O)NC1CC1	i	.	i	i	-22.2	10*	92.0*	0.499	123.0%*	128.5%*	KCNQ1 ephys val=i
Cn1nc(C(C)(C)C)cc1NC(=O)Nc1ccc(Cl)cc1	i	0.903	i	i	-17.1	7*	83.0*	0.462	i	i
O=C(c1ccccc1)c1cccc(NC(=O)c2ccco2)c1	i	-0.865	i	i	-15.2	i	.	.	.	.
Cc1onc(-c2ccccc2)c1C(=O)Nc1nc(-c2ccc(F)c(F)c2)cs1	i	1.07	i	i	-8.1	7*	103.5*	0.515	109.0%*	120.0%*	KCNQ1 ephys val=i
CN1CCCN(S(=O)(=O)c2cccc(C#N)c2)CC1	i	.	i	i	-4.3	i	.	.	.	.
OCCNc1ncnc2c1c(-c1ccccc1)c(-c1ccccc1)n2Cc1ccco1	i	-2.8	i	i	-20.4	i	.	.	.	.
CCOC(=O)Cn1nc(-c2ccccc2)c2ccccc2c1=O	i	.	i	i	-0.9	i	.	.	.	.
CCN(CC)c1nc2ccccc2n(Cc2cccc(OC)c2)c1=O	i	.	i	i	-5.8	6*	109.0*	0.402	99.3%*	170.0%*	KCNQ1 ephys val=i
Cc1cccc(C)c1NC(=O)CN1CCN(C(=O)c2ccc(OCc3cn4ccccc4n3)cc2)CC1	.	.	i	.	.	.	.	.	.	.
Cc1ccc(-n2c(-c3ccc(Br)cc3)c[n+]3c2CCc2ccc4cccnc4c2-3)cc1	i	-1.4	-11.4*	i	-43.1	19*	136.0*	0.317*	120.3%*	183.5%*
Clc1ccccc1CN1CCN(/N=C/C=C/c2ccco2)CC1	i	-0.146	i	i	-7.4	i	.	.	.	.
O=C(N/N=C/c1ccc(OC(=O)c2cccs2)cc1)c1ccccn1	i	.	i	i	-11.3	i	.	.	.	.
CCCCC(=O)O[C@H]1CC[C@H]2[C@@H]3CCc4cc(O)ccc4[C@H]3CC[C@]12C	i	0.31	i	i	-4.9	6*	72.0*	0.443	63.3%*	100.0%*
O=C1C=CC2(O[C@H](c3ccccc3)[C@@H](c3ccccc3)O2)[C@H](Sc2ccccc2O)C1	.	.	i	.	.	.	.	.	.	.
CN(Cc1cccc(C(F)(F)F)c1)Cc1nc(-c2cnccn2)no1	i	.	i	i	-4.2	i	.	.	.	.
CCOC(=O)c1ccc(NC(=O)Cc2coc3cc4c(cc23)CCC4)cc1	i	1.54	i	i	-5.9	6*	115.5*	0.44	82.3%*	116.0%*	KCNQ1 ephys val=i
CCOc1cc(N2CCOCC2)c(OCC)cc1NC(=O)c1c(C)noc1C	.	.	i	.	.	.	.	.	.	.
COCc1cc(Sc2ccc(Cl)cc2)nc(-c2ccccc2)n1	i	0.634	i	i	-12.1	6*	77.0*	0.493	90.7%*	79.5%*
Oc1ccc(NC(=S)N=Nc2c(O)[nH]c3ccc(Br)cc23)cc1	i	.	i	i	-16.9	7*	108.5*	0.404	75.3%*	158.5%*	KCNQ1 ephys val=i
SMILES	KCNK9 inh	Cl transport mod	KCNK3 inh	KCNQ1 act	hERG rescue	KCNQ1 inh	KCNQ1 block val	CHO Tl flux	KCNQ2 spec	KCNQ1 KCNE1 spec	others
CSc1ccc(S(=O)(=O)N2c3ccccc3CC2C)cc1 (stereo not given)	i	.	i	i	-9.8	6*	104.5*	0.434	99.0%*	142.0%*	KCNQ1 ephys val=+
COc1ccc(S(=O)(=O)N/N=C(/C)c2ccncc2)c(OC)c1	i	.	i	i	-6.9	i	.	.	.	.
CCCCOCCCNc1ncnc2c1[nH]c1ccccc12	i	-8.13	i	i	-31.4	9*	153.5*	0.357*	120.7%*	198.5%*
S=C(NCCc1cccc(Cl)c1)NCc1ccccc1	i	.	i	i	-6.9	8*	66.0*	0.475	i	55.5%*
Cc1ccc(Cn2c(=N)n(CC(O)COc3ccccc3)c3ccccc32)cc1 (stereo not given)	-7.6*	0.181	i	i	-24.2	6*	129.5*	0.48	68.0%*	i	KCNQ1 ephys val=i
Cc1ccccc1-c1cc(C(=O)NCc2cccc(C(F)(F)F)c2)nn1CC1CC(c2cccc([N+](=O)[O-])c2)=NO1 (stereo not given)	.	.	i	.	.	.	.	.	.	.
CCN(c1ccccc1)S(=O)(=O)c1cccc(C(=O)NCC(c2ccc(F)cc2)N2CCOCC2)c1 (stereo not given)	.	.	i	.	.	.	.	.	.	.
Cc1ccc(CNC(=O)c2cn(C)c(=O)c3c2c2ccccc2n3C)o1	i	.	i	i	-9.0	i	.	.	.	.
COc1cccc(C(=O)C2CCCN(Cc3cccn3-c3ccccn3)C2)c1 (stereo not given)	i	1.07	i	i	-22.6	i	.	.	.	.
